pIC50: −log10 of the molar value. The source made the active and inactive calls. Unless noted, no cut-off for these calls is given here.
Legend:
U-937 [1] = assay: Inhibition of histone H3R17 methylation in human U937 cells at 50 uM after 24 hrs; format: functional, cell-based
Procedure, shortened: (§1)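 U937 cells treated at 50 µM for 24 h. Histones extracted with Triton buffer, then 0.2 M HCl overnight at 4 °C. 3–10 µg run on 15% SDS-PAGE and immunoblotted with anti-monomethyl-H3K4, monomethyl-H4R3 or dimethyl-H3R17 (1:500, overnight 4 °C), ECL detection. Loading controls: total H4 (H3K4), Ponceau Red (Arg marks).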

U-937 [2] = assay: Inhibition of histone H4R3 methylation in human U937 cells at 50 uM after 24 hrs; format: functional, cell-based; procedure, shortened: as §1
[3] = molecular target: RmtA (Emericella nidulans) (UniProt Q5VLE3); assay: Inhibition of Aspergillus nidulans RmtA at 84.6 uM
Chain of RmtA (Emericella nidulans) (Q5VLE3 as listed by the source): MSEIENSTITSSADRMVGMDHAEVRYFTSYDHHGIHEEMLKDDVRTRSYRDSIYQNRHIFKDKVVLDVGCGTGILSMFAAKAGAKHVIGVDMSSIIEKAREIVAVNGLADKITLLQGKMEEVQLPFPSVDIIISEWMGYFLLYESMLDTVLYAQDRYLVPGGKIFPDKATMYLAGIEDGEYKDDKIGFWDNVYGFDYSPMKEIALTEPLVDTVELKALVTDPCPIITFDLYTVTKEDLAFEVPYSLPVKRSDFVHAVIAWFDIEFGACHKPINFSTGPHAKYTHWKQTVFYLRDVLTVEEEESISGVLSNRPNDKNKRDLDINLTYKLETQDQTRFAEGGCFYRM
Procedure, shortened: (§2)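 Enzyme was GST-RmtA fusion expressed in E. coli BL21 and glutathione-affinity purified (500 ng), preincubated with compound for 15 min at room temperature. Then 20 µg chicken erythrocyte core histones and 0.55 µCi [3H]AdoMet were added, 30 min at 30 °C. Stopped with 25% TCA, filtered, counted by liquid scintillation.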

U-937 [4] = assay: Inhibition of histone H3K4 methylation in human U937 cells at 50 uM after 24 hrs; format: functional, cell-based; procedure, shortened: as §1
U-937 [5] = assay: Inhibition of human p300/CBP in U937 cells at 50 uM assessed as histone H3 acetylation; format: cell-based
Procedure, shortened: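 Source was U937 nuclear extract (10 µg per assay) as p300/CBP HAT, with histone H3 substrate and compound at 50 µM or DMSO control for 90 min. Acetyl-H3 detected by indirect ELISA, quantified against acetylated H3 peptide standard curves, […].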

[6] = molecular target: T1, Histone-lysine N-methyltransferase SETD7 (Homo sapiens) (UniProt Q8WTS6); assay: Inhibition of human recombinant SET7 assessed as histone H3 protein methylation at 100 uM
T1 sequence (whole entry): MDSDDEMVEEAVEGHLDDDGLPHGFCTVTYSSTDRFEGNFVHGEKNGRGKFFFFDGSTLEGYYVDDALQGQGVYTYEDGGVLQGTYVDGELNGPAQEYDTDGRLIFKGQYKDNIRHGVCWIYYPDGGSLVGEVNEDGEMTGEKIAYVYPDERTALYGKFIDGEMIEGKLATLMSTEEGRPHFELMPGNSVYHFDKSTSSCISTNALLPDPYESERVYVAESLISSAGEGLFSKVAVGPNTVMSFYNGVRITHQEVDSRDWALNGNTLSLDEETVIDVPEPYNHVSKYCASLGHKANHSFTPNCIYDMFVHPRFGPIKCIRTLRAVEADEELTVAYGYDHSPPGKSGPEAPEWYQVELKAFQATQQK
Procedure, shortened: (§3)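 Recombinant enzymes (0.2 µg) with substrate (0.5 µg: Npl3p for PRMT1, PABP1 for CARM1, histone H3 for SET7), 0.5 µM [3H]AdoMet and 100 µM compound in PBS pH 7.4 with 3.3% v/v DMSO, 90 min at 30 °C. Products separated by 10% SDS-PAGE, transferred to PVDF, detected by fluorography on film overnight.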

[7] = molecular target: T2, NAD-dependent protein deacetylase sirtuin-2 (Homo sapiens) (UniProt Q8IXJ6); assay: Inhibition of human SIRT2 at 25 uM
T2 sequence (whole entry): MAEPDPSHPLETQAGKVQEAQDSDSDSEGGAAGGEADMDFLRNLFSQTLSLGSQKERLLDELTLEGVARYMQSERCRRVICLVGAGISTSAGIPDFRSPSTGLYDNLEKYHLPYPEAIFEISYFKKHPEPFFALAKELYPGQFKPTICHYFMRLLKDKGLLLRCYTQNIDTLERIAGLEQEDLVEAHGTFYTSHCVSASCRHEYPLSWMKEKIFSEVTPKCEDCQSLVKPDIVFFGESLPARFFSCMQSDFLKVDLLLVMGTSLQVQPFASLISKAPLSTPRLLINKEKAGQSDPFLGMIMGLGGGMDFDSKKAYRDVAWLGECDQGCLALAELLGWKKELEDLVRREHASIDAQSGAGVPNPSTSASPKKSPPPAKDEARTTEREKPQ
Procedure, shortened: (§4)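 Fluorescent two-stage assay. SIRT1 (1 U/well) or SIRT2 (5 U/well) with Fluor de Lys-SIRT1/2 substrate, NAD+ and compound at 25 µM, 37 °C for 2 h. Developer II containing nicotinamide then stopped the reaction and generated signal, read at ex 360/em 460 nm.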

[8] = molecular target: Protein arginine N-methyltransferase 1 (Homo sapiens) (UniProt Q99873); assay: Inhibition of human recombinant PRMT1 assessed as nuclear ribonucleoprotein Npl3p methylation at 100 uM; procedure, shortened: as §3
Chain of Protein arginine N-methyltransferase 1 (Homo sapiens) (Q99873 whole entry, looked up): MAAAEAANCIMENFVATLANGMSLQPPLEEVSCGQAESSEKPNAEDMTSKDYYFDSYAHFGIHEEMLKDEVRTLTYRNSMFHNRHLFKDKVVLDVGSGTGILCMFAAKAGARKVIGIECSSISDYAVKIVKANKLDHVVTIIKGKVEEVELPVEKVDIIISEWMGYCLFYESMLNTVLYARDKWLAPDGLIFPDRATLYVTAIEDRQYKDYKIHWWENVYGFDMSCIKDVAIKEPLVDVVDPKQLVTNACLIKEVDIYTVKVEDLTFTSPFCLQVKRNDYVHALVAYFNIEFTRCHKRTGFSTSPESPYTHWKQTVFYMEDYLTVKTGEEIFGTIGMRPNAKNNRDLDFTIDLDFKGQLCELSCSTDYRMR

[9] = molecular target: Protein arginine N-methyltransferase 1 (Homo sapiens) (UniProt Q99873); assay: Inhibition of human recombinant PRMT1 assessed as histone H4 methylation at 50 uM
U-937 [10] = assay: Induction of apoptosis in human U937 cells at 25 uM after 30 hrs; format: functional
Procedure, shortened: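 Apoptosis read as caspase 3 activation by FACS, in U937 cells (RPMI, 10% fetal calf serum, 200000 cells/mL) exposed to 25 µM for 30 h.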

[11] = molecular target: T3, NAD-dependent protein deacetylase sirtuin-1 (Homo sapiens) (UniProt Q96EB6); assay: Inhibition of human SIRT1 at 25 uM; procedure, shortened: as §4
T3 sequence (whole entry): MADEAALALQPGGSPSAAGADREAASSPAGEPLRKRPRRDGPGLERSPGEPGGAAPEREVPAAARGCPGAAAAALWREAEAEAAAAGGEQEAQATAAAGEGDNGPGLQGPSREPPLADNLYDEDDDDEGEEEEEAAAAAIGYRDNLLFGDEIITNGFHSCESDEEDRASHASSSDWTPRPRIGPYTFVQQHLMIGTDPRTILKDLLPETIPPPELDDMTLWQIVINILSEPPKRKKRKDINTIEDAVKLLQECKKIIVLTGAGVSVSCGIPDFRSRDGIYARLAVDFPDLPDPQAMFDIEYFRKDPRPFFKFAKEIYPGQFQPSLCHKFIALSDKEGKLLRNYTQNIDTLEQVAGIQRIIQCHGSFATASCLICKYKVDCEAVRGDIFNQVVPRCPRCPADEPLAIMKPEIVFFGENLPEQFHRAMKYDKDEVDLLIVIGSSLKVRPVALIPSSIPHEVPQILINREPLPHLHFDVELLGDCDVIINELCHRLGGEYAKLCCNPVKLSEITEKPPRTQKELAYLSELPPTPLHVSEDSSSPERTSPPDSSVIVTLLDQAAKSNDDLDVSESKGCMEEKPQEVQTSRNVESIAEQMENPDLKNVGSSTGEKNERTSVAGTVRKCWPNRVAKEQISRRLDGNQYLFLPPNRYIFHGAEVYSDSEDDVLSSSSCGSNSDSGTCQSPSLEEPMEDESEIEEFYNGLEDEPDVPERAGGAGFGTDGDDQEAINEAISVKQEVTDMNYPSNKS

[12] = molecular target: T4, Histone-arginine methyltransferase CARM1 (Homo sapiens) (UniProt Q86X55); assay: Inhibition of human recombinant CARM1 assessed as poly(A) binding protein 1 methylation at 100 uM; procedure, shortened: as §3
T4 sequence (whole entry): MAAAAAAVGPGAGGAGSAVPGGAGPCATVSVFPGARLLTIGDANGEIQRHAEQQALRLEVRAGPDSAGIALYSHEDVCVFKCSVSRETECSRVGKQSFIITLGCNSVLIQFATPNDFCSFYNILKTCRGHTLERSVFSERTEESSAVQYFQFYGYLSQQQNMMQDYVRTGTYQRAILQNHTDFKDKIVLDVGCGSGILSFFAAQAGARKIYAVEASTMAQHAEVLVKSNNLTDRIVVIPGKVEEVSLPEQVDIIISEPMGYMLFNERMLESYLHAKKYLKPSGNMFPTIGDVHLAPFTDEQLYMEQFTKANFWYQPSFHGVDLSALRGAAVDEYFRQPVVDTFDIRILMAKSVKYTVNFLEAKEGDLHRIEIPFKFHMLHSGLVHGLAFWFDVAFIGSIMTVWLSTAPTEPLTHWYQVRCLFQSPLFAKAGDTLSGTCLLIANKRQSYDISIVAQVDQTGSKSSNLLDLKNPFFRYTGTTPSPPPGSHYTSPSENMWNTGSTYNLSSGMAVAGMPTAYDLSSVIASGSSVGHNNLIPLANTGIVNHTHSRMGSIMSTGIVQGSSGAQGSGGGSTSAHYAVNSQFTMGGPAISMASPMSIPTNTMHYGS

U-937 [13] = assay: Cell cycle arrest in human U937 cells assessed as accumulation at S/G2 phase at 25 uM after 30 hrs; format: functional, cell-based
Procedure, shortened: (§5)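 U937 cells in RPMI with 10% fetal calf serum, HEPES and glutamine, kept at 200000 cells/mL; treated at 25 µM for 30 h, then the distribution across cell cycle phases was analysed.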

RmtA = RmtA (Emericella nidulans, UniProt Q5VLE3); assay: Inhibition of Aspergillus nidulans RmtA; procedure, shortened: as §2
Chain of RmtA (Q5VLE3 whole entry): as the sequence (Q5VLE3 as listed by the source) above

U-937 [14] = assay: Induction of granulocytic differentiation in human U937 cells assessed as CD11c expression at 5 uM after 30 hrs; format: functional
Procedure, shortened: (§6)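 U937 cells treated for 30 h, then stained with PE-conjugated CD11c (PE mouse IgG1 as control) for 30 min at 4 °C in the dark and resuspended in PBS with PI (0.25 µg/mL). Read-out is percent CD11c-positive/PI-negative cells, with dead PI-positive cells excluded. Coloured compounds limited the top dose to 5 µM or lower.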

U-937 [15] = assay: Induction of granulocytic differentiation in human U937 cells assessed as CD11c expression at 1 uM after 30 hrs; format: functional; procedure, shortened: as §6
U-937 [16] = assay: Induction of cell cycle arrest in human U937 cells at 25 uM after 30 hrs; format: functional, cell-based; procedure, shortened: as §5
[17] = molecular target: RmtA (Emericella nidulans) (UniProt Q5VLE3); assay: Inhibition of Aspergillus nidulans RmtA at 90 uM
[18] = molecular target: RmtA (Emericella nidulans) (UniProt Q5VLE3); assay: Inhibition of Aspergillus nidulans RmtA at 88.5 uM; procedure, shortened: as §2
[19] = molecular target: RmtA (Emericella nidulans) (UniProt Q5VLE3); assay: Inhibition of Aspergillus nidulans RmtA at 77 uM

| inhibition [3] [%] | Activity [6] | inhibition [7] [%] | Activity [8] | inhibition [9] [%] | inhibition [11] [%] | Activity [12] | pIC50 (RmtA) | inhibition [17] [%] | inhibition [18] [%] | inhibition [19] [%] | SMILES | Activity (U-937 [1]) | Activity (U-937 [2]) | Activity (U-937 [4]) | inhibition (U-937 [5]) [%] | Activity (U-937 [10]) [%] | Activity (U-937 [13]) | Activity (U-937 [14]) [%] | Activity (U-937 [15]) [%] | Activity (U-937 [16]) |
| --- | --- | --- | --- | --- | --- | --- | --- | --- | --- | --- | --- | --- | --- | --- | --- | --- | --- | --- | --- | --- |
| 0 |  |  |  |  |  |  |  |  |  |  | CN1C2CCC1/C(=C\c1ccc(O)c(Br)c1)C(=O)/C2=C/c1ccc(O)c(Br)c1 | Active | Active | Active |  |  |  |  |  |  |
|  | Active | 59 | Active | 73 | 54 | Active | 4.35 |  |  |  | O=C1/C(=C/c2cc(Br)c(O)c(Br)c2)CSC/C1=C\c1cc(Br)c(O)c(Br)c1 | Active | Active | Active | 69 | 40.7 | Active | 9.1 |  |  |
|  | Active | 31 | Active | 96 | 33 | Active | 4.74 |  |  |  | O=C1OC2(c3ccccc31)c1cc(Br)c(O)c(Br)c1Oc1c2cc(Br)c(O)c1Br [EOSIN] | Active | Active |  | 20 | 0.5 |  |  | 5.7 | inactive |
|  |  |  |  |  |  |  |  | 0 |  |  | O=C(c1cc(Br)c(O)c(Br)c1)c1cc(Br)c(O)c(Br)c1 | Active | Active | Active |  |  |  |  |  |  |
|  | inactive |  | inactive |  |  | Active |  |  | 0 |  | O=C1/C(=C/c2ccc(O)c(Br)c2)CSC/C1=C\c1ccc(O)c(Br)c1 | Active | Active | Active |  |  |  |  |  |  |
|  | inactive |  | inactive |  |  | Active |  |  |  | 0 | O=C1/C(=C/c2ccc(O)c(Br)c2)CN(Cc2ccccc2)C/C1=C\c1ccc(O)c(Br)c1 | Active | Active | Active |  |  |  |  |  |  |

Reference: ChEMBL document CHEMBL1144710, “epigenetic multiple ligands: mixed histone/protein methyltransferase, acetyltransferase, and class III deacetylase (sirtuin) inhibitors” (J Med Chem, 2008)
